# Assay results from ChEMBL document CHEMBL2057168, “(1aR,5aR)1a,3,5,5a-Tetrahydro-1H-2,3-diaza-cyclopropa[a]pentalene-4-carboxylic acid (MK-1903): a potent GPR109a agonist that lowers free fatty acids in humans” (J Med Chem, 2012).
# Activity calls are given as the source filed them. The calls are words filed in the database; no cut-off is given here.
# Experiments:
# [1] = target: Hydroxycarboxylic acid receptor 3 (Homo sapiens) (UniProt P49019); test: Agonist activity at human GPR109b assessed as decrease in forskolin-stimulated cAMP production by HTRF assay; format: functional
# Sequence of Hydroxycarboxylic acid receptor 3 (Homo sapiens) (P49019 whole entry): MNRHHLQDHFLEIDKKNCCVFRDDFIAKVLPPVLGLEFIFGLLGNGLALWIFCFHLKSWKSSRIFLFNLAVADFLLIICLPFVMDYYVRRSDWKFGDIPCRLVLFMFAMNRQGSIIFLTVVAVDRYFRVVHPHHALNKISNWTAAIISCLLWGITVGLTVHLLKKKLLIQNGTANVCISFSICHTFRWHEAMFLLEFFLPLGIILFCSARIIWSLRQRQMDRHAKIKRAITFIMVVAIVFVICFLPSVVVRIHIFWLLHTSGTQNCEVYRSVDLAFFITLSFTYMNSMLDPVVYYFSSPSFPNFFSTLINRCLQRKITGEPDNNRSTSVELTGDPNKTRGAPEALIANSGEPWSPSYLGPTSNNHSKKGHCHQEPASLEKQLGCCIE
# Mus musculus [2] = test: Toxicity in C57/Bl6 mouse assessed as increase in cutaneous blood flow in ear at 100 mg/kg, ip after 5 mins relative to vehicle treated control by laser doppler flowmetry; format: organism-based; design: dose 100 mg/kg, route intraperitoneal; details: in vivo
# Procedure, shortened: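 Male C57/Bl6 mice (8–10 weeks, ~25 g) anesthetized with Nembutal ip (80 mg/10 mL/kg). Ear perfusion recorded by laser Doppler imaging: 3 min baseline, then vehicle (PBS, 40% HPBCD or 0.5% methylcellulose) or compound given ip at 5 mL/kg through a preinserted syringe, with readings for ~15 min. Expressed as % change of perfusion over baseline.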
# Canis familiaris [3] = test: Dose normalized Cmax in po dosed dog; format: ADME, organism-based, Canis lupus familiaris; details: in vivo
# [4] = Oral bioavailability in dog; format: ADME, organism-based, Canis lupus familiaris; details: in vivo
# Cytochrome P450 2C9 = Cytochrome P450 2C9 (Homo sapiens, UniProt P11712); test: Activity at CYP2C9; format: ADME
# Sequence of Cytochrome P450 2C9 (P11712 whole entry): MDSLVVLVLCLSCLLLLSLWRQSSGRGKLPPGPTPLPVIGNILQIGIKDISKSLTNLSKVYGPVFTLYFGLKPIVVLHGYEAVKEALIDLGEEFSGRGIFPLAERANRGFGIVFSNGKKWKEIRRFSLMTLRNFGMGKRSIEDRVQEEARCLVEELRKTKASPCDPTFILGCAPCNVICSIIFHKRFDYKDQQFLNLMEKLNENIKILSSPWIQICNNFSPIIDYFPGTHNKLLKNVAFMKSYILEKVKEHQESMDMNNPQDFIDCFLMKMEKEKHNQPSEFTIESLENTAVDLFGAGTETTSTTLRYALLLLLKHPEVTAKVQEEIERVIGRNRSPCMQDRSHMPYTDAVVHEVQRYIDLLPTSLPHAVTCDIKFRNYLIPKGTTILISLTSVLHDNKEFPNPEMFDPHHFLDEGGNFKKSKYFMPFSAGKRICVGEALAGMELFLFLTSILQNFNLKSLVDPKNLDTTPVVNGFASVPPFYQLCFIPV
# [5] = Terminal half life in Sprague-Dawley rat at 2 mg/kg, iv; format: ADME, organism-based; design: dose 2 mg/kg, route intravenous; details: in vivo, read-out: beta t1/2 (converted)
# Procedure, shortened: (§1)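 Male Sprague-Dawley rats were dosed at 10 mg/kg po or 2 mg/kg iv in 80% PEG400/20% phosphate-buffered saline, fasted overnight before the oral dose. Jugular blood was sampled serially from 0.25 to 21 h over 24 h, and heparinized plasma was prepared. Drug was assayed by HPLC/MS/MS (quantitation range 1–2000 ng/mL).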
# [6] = Volume of distribution in dog; format: ADME, organism-based, Canis lupus familiaris; details: in vivo
# Rattus norvegicus [7] = test: Antidyslipedic activity in fasted Sprague-Dawley rat assessed as decrease in free fatty acid level at 0.1 to 30 mg/kg, po by NEFA C-free fatty acid assay; format: functional; design: scale not given: the % may be the effect or the level left; details: dose mg/kg 0.1-30
# Procedure, shortened: (§2)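 Male Sprague-Dawley rats fasted, compound by oral gavage, serial plasma sampling after dosing for free fatty acids over a time course; vehicle-dosed control group.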
# [8] = Plasma clearance in Sprague-Dawley rat at 2 mg/kg, iv; format: ADME, organism-based; design: dose 2 mg/kg, route intravenous; procedure, shortened: as §1
# Mus musculus [9] = test: Dose normalized AUC in po dosed mouse; format: ADME, organism-based; details: in vivo
# Mus musculus [10] = test: Dose normalized Cmax in po dosed mouse; format: ADME, organism-based; details: in vivo
# Rattus norvegicus [11] = test: Dose normalized AUC in Sprague-Dawley rat at 10 mg/kg, po; format: ADME, organism-based; design: dose 10 mg/kg, route oral; details: in vivo; procedure, shortened: as §1
# Cytochrome P450 2C8 = target: T1, Cytochrome P450 2C8 (Homo sapiens, UniProt P10632); test: Activity at CYP2C8; format: ADME
# T1 sequence (P10632 whole entry): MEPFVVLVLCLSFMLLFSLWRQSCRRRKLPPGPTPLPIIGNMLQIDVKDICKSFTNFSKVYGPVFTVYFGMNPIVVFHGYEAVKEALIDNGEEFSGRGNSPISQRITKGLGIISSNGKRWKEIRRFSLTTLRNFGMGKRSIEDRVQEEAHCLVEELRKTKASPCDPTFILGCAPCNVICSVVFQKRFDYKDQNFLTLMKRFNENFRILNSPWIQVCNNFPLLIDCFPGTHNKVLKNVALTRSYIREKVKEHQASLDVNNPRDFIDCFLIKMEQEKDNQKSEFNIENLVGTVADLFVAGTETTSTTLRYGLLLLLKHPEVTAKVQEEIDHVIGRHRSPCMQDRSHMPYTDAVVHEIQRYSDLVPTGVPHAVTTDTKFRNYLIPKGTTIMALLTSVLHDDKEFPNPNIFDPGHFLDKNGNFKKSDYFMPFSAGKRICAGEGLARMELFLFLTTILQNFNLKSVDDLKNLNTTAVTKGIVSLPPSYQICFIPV
# [12] = Volume of distribution in mouse; format: ADME, organism-based; details: in vivo
# [13] = Blood clearance in mouse; format: ADME, organism-based; details: whole blood
# Procedure, shortened: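 Pharmacokinetics across species; for mice, clearance determined in blood rather than plasma following dosing.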
# Cytochrome P450 2D6 = Cytochrome P450 2D6 (Homo sapiens, UniProt P10635); test: Activity at CYP2D6; format: ADME
# Sequence of Cytochrome P450 2D6 (P10635 whole entry): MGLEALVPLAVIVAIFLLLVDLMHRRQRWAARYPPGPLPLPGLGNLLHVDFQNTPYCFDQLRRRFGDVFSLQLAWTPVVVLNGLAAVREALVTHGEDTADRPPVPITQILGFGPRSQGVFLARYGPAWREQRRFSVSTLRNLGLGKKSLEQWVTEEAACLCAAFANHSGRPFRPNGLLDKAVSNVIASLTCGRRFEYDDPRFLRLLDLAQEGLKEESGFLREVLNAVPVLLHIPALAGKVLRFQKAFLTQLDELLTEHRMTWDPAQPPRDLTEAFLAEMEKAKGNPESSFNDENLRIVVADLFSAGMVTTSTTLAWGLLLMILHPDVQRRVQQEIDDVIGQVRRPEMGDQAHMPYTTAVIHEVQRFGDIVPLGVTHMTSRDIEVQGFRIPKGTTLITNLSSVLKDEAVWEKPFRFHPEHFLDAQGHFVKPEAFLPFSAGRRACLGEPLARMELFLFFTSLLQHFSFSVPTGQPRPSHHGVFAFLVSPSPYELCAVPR
# Rattus norvegicus [14] = test: Dose normalized Cmax in Sprague-Dawley rat at 10 mg/kg, po; format: ADME, organism-based; design: dose 10 mg/kg, route oral; details: in vivo; procedure, shortened: as §1
# [15] = Oral bioavailability in Sprague-Dawley rat at 10 mg/kg; format: ADME, organism-based; details: in vivo; procedure, shortened: as §1
# [16] = Terminal half life in mouse; format: ADME, organism-based; details: in vivo, read-out: beta t1/2 (converted)
# [17] = Volume of distribution in Sprague-Dawley rat at 2 mg/kg, iv; format: ADME, organism-based; design: dose 2 mg/kg, route intravenous; details: in vivo
# Procedure, shortened: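 Male Sprague–Dawley rats dosed iv at 2 mg/kg in 80% PEG400/20% phosphate buffered saline. Jugular vein blood was serially sampled over 24 h, and plasma was prepared from sodium heparin blood. Plasma was analysed by HPLC/MS/MS (LLOQ 1 ng/mL, ULOQ 2000 ng/mL).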
# Canis familiaris [18] = test: Dose normalized AUC in po dosed dog; format: ADME, organism-based, Canis lupus familiaris; details: in vivo
# [19] = Terminal half life in dog; format: ADME, organism-based, Canis lupus familiaris; details: in vivo, read-out: beta t1/2 (converted)
# [20] = Plasma clearance in dog; format: ADME, organism-based, Canis lupus familiaris
# [21] = Oral bioavailability in mouse; format: ADME, organism-based; details: in vivo
# Rattus norvegicus [22] = test: Antidyslipedic activity in fasted Sprague-Dawley rat assessed as decrease in free fatty acid level at 0.01 to 100 mg/kg, po by NEFA C-free fatty acid assay; format: functional; design: scale not given: the % may be the effect or the level left; details: dose mg/kg 0.01-100; procedure, shortened: as §2
# Cytochrome P450 3A4 = Cytochrome P450 3A4 (Homo sapiens, UniProt P08684); test: Activity at CYP3A4; format: ADME
# Sequence of Cytochrome P450 3A4 (P08684 whole entry): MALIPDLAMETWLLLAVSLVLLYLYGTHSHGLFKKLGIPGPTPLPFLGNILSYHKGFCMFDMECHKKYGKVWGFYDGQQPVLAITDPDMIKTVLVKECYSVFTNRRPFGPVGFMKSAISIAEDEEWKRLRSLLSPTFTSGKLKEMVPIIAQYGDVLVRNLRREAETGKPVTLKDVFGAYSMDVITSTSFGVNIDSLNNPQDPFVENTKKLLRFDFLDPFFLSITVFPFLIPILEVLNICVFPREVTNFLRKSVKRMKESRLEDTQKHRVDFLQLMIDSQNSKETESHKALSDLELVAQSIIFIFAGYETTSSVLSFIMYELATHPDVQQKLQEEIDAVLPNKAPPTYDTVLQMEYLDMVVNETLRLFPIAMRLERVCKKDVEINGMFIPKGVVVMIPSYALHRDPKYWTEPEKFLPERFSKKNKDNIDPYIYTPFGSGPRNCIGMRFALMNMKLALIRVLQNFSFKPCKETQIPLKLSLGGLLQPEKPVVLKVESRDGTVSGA
# Rattus norvegicus [23] = test: Antidyslipedic activity in fasted Sprague-Dawley rat assessed as decrease in free fatty acid level at 0.001 mg/kg, po by NEFA C-free fatty acid assay; format: functional, organism-based; design: dose 0.001 mg/kg; procedure, shortened: as §2
structure (smiles),measurement,setting,value
CC1(C)C2Cc3c(C(=O)O)n[nH]c3C21 (racemic),Activity,[1],inactive
C=C[C@@H]1[C@@H]2Cc3c(C(=O)O)n[nH]c3[C@H]12 (racemic),Activity,[1],inactive
C[C@H]1[C@@H]2Cc3c(C(=O)O)n[nH]c3[C@H]12,Activity,[1],inactive
CSC[C@@H]1[C@@H]2Cc3c(C(=O)O)n[nH]c3[C@H]12 (racemic),Activity,[1],inactive
C=CC[C@H]1[C@@H]2Cc3c(C(=O)O)n[nH]c3[C@H]12 (racemic),Activity,[1],inactive
C=CC[C@@H]1[C@@H]2Cc3c(C(=O)O)n[nH]c3[C@H]12 (racemic),Activity,[1],inactive
COC[C@@H]1[C@@H]2Cc3c(C(=O)O)n[nH]c3[C@H]12 (racemic),Activity,[1],inactive
O=C(O)c1cccnc1 [NIACIN],Activity,Mus musculus [2],60%
same,Activity,[1],inactive
CC[C@@H]1[C@@H]2Cc3c(C(=O)O)n[nH]c3[C@H]12 (racemic; form 2),Activity,[1],inactive
CCOC[C@H]1[C@@H]2Cc3c(C(=O)O)n[nH]c3[C@H]12 (racemic),Activity,[1],inactive
O=C(O)c1n[nH]c2c1C[C@H]1[C@@H](CC3CC3)[C@@H]21 (racemic; form 1),Activity,[1],inactive
CC(C)[C@@H]1[C@@H]2Cc3c(C(=O)O)n[nH]c3[C@@H]21 (racemic),Activity,[1],inactive
CCC[C@@H]1[C@@H]2Cc3c(C(=O)O)n[nH]c3[C@H]12 (racemic),Activity,[1],inactive
O=C(O)c1n[nH]c2c1C[C@H]1[C@@H](CC3CC3)[C@@H]21 (racemic; form 2),Activity,[1],inactive
CSC[C@H]1[C@@H]2Cc3c(C(=O)O)n[nH]c3[C@H]12 (racemic),Activity,[1],inactive
C[C@@H]1[C@@H]2Cc3c(C(=O)O)n[nH]c3[C@H]12 (racemic),Activity,[1],inactive
CCCC[C@H]1[C@@H]2Cc3c(C(=O)O)n[nH]c3[C@H]12 (racemic),Activity,[1],inactive
C[C@H]1[C@@H]2Cc3c(C(=O)O)n[nH]c3[C@H]12 (racemic),Activity,[1],inactive
C[C@@H]1[C@@H]2Cc3c(C(=O)O)n[nH]c3[C@H]12 [listing 1 of 2 here],Cmax/dose,Canis familiaris [3],26 µM·kg/mg
same,Activity,Mus musculus [2],30%
same,bioavailability,[4],100%
same,Activity,Cytochrome P450 2C9,Not Active
same,half-life,[5],2.4 h
same,Vd,[6],0.22 L/kg
same,Activity,Rattus norvegicus [7],90%
same,clearance,[8],17 mL/min/kg
same,AUC/dose,Mus musculus [9],1.4 µM·kg·h/mg
same,Cmax/dose,Mus musculus [10],1.5 µM·kg/mg
same,AUC/dose,Rattus norvegicus [11],5.1 µM·kg·h/mg
same,Activity,Cytochrome P450 2C8,Not Active
same,Vd,[12],0.61 L/kg
same,clearance,[13],35 mL/min/kg
same,Activity,Cytochrome P450 2D6,Not Active
same,Cmax/dose,Rattus norvegicus [14],5 µM·kg/mg
same,bioavailability,[15],90%
same,half-life,[16],0.3 h
same,Vd,[17],0.53 L/kg
same,AUC/dose,Canis familiaris [18],44.4 µM·kg·h/mg
same,half-life,[19],2.1 h
same,clearance,[20],2.4 mL/min/kg
same,bioavailability,[21],51%
same,Activity,Rattus norvegicus [22],90%
same,Activity,Cytochrome P450 3A4,Not Active
CCCCC[C@@H]1[C@@H]2Cc3c(C(=O)O)n[nH]c3[C@H]12 (racemic),Activity,[1],inactive
O=C(O)c1n[nH]c2c1C[C@H]1[C@@H](COc3ccccc3)[C@@H]21 (racemic),Activity,[1],inactive
O=C(O)c1n[nH]c2c1CC1CC21 (racemic),Activity,[1],inactive
CC(C)CC[C@@H]1[C@@H]2Cc3c(C(=O)O)n[nH]c3[C@H]12 (racemic),Activity,[1],inactive
O=C(O)c1n[nH]c2c1C[C@@H]1[C@H]2[C@@H]1C1CC1 (racemic),Activity,[1],inactive
C1Cc2[nH]nc(-c3nn[nH]n3)c2C1,Activity,[1],inactive
C=C[C@H]1[C@@H]2Cc3c(C(=O)O)n[nH]c3[C@H]12 (racemic),Activity,[1],inactive
CCCC[C@@H]1[C@@H]2Cc3c(C(=O)O)n[nH]c3[C@H]12 (racemic),Activity,[1],inactive
CC(C)C[C@H]1[C@@H]2Cc3c(C(=O)O)n[nH]c3[C@@H]21 (racemic),Activity,[1],inactive
O=C(O)c1n[nH]c2c1C[C@H]1[C@H](c3ccccc3)[C@@H]21 (racemic),Activity,[1],inactive
CC[C@@H]1[C@@H]2Cc3c(C(=O)O)n[nH]c3[C@H]12 (racemic; form 1),Activity,[1],inactive
CC(C)C[C@@H]1[C@@H]2Cc3c(C(=O)O)n[nH]c3[C@H]12 (racemic),Activity,[1],inactive
CCCCC[C@H]1[C@@H]2Cc3c(C(=O)O)n[nH]c3[C@H]12 (racemic),Activity,[1],inactive
C[C@H]1[C@H]2Cc3c(C(=O)O)n[nH]c3[C@@H]12,Activity,[1],inactive
C[C@@H]1[C@H]2Cc3c(C(=O)O)n[nH]c3[C@@H]12,Activity,[1],inactive
CC(C)CC[C@H]1[C@@H]2Cc3c(C(=O)O)n[nH]c3[C@H]12 (racemic),Activity,[1],inactive
CCC[C@H]1[C@@H]2Cc3c(C(=O)O)n[nH]c3[C@H]12 (racemic),Activity,[1],inactive
COC[C@H]1[C@@H]2Cc3c(C(=O)O)n[nH]c3[C@H]12 (racemic),Activity,[1],inactive
O=C(O)c1n[nH]c2c1C[C@H]1[C@H](Cc3ccccc3)[C@@H]21 (racemic),Activity,[1],inactive
CC[C@H]1[C@@H]2Cc3c(C(=O)O)n[nH]c3[C@H]12 (racemic),Activity,[1],inactive
C[C@@H]1[C@@H]2Cc3c(C(=O)O)n[nH]c3[C@H]12 [listing 2 of 2 here],Activity,[1],inactive
same,Activity,Rattus norvegicus [23],inactive
CCOC[C@@H]1[C@@H]2Cc3c(C(=O)O)n[nH]c3[C@H]12 (racemic),Activity,[1],inactive
